Test results from the EternaBench riboswitch data.

System: MS2 coat protein
Assay: apparent Kd, MS2 coat protein; higher = weaker binding; RNA-MaP array
Method in brief: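 Designed RNAs were transcribed in place on an Illumina sequencing chip from sequenced DNA templates. At room temperature and with or without input ligand, they were incubated with fluorescently labeled MS2 coat protein from 1.5 nM to 3 μM, for 0.8–1.5 h at the lowest and 10–20 min at the highest concentrations. Apparent Kd is the median of the binding-curve fits made per cluster, with designs measured on fewer than 10 clusters excluded.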

[1] = designed as: OFF switch for flavin mononucleotide, no ligand
[2] = ligand present: flavin mononucleotide, designed as: OFF switch for flavin mononucleotide
[3] = designed as: OFF switch for tryptophan, no ligand
[4] = ligand present: tryptophan, designed as: OFF switch for tryptophan
[5] = designed as: ON switch for flavin mononucleotide, no ligand
[6] = ligand present: flavin mononucleotide, designed as: ON switch for flavin mononucleotide

Row | Sequence | apparent Kd [1] | apparent Kd [2] | apparent Kd [5] | apparent Kd [6] | also measured
1 | ACAUGCUCUGAGGAUAUCAAUAAUCCCUAUUACUGAGAAGGCAGCACAUGAGGAUCACCCAUGUGAGGUGAGUC | 34.5 nM | 58.8 nM |  |  | 
2 | ACCAACCACACCCUUCACUGUUUUCGCCGCCGAGGACCGGUACGGCCGCCACUCGUACAAAGACAUGAGGAUCACCCAUGUGCCU |  |  |  |  | apparent Kd [3]: 14.5 nM; apparent Kd [4]: 21.4 nM
3 | ACCGGACAUGAGGAUCACCCAUGUCUUGCAUAGGUAGGAUAUGAAUCAAGGACUUGAUCAUCAGAAGGACCCAGGC |  |  | 8.44 nM | 7.13 nM | 
4 | ACCUAGAGAUAGAAGGUUUAUAUGACCCUACAUGAGGAUCACCCAUGUUGUGGUAUUAUUCGUGAAAAGGAUAUAUCCCGUGAC |  |  | 7.6 nM | 7.52 nM | 
5 | ACUAGACAUGAGGAUCACCCAUGUGAGGAUAUCUUGCUAUGCACUAUGGGCCAACGGAAGAGAAGGCACUGGGA | 45.7 nM | 93.2 nM |  |  | 
6 | ACUCGAUUACACAACCCGACAUGAGGAUCACCCAUGUAUCCGAGAAGGGCUAAUAUAUUCAGGAAGCAGGAUAUCGAAUCAAUA |  |  | 87.5 nM | 50.5 nM | 
7 | ACUCGGCAUCAUGAUACCAGAGAGCCCGAGAUGCCUUAACACAUGAGGAUCACCCAUGUACUCCCUUGGCAGCAUCAUGCACUAU |  |  |  |  | apparent Kd (designed as: OFF switch for theophylline, no ligand): 19.4 nM; apparent Kd (ligand present: theophylline, designed as: OFF switch for theophylline): 24.4 nM
8 | ACUUGUGAGUCGGCCGCCACUCACCGGUAGUGUCACUCGUUCACAAACAUGAGGAUCACCCAUGUGAGGACCGGGACAGUCGGGU |  |  |  |  | apparent Kd [3]: 17.2 nM; apparent Kd [4]: 25.8 nM
9 | AGACCCAGAGGAUAUAACACAUGUAACAUGAGGAUCACCCAUGUGUCUAGUAGACACUUGUUAGAAGGCAGGCAUG | 83.2 nM | 54.5 nM |  |  | 
10 | AGGAACGUAGAGAAGGGAUCAAUUCGGUACAUGAGGAUCACCCAUGUGAUGGCCAAACUUCGAAAUCAGGAUAUCUCAUAAUAC |  |  | 18.4 nM | 14.2 nM | 
11 | AGGCGGGUAGGAUAUACCUUGUUCCUAGUAUCCAGUCGAGGACAUGAGGAUCACCCAUGUAGAAGGACCCAUUC | 30.9 nM | 36.5 nM |  |  | 
12 | AGUCAAGAGUAGAAGGGUGGAAAUUCGGUCGACACAGGAUAUACUUCAGGAGCCAGAAGACAAUAACAUGAGGAUCACCCAUGU |  |  | 14.1 nM | 9.27 nM | 
13 | AUAAAACGAGUGCAGGAUAUUCCGUCGCGCACAUGAGGAUCACCCAUGUCAAUUGGGCAUCGUACGAAGAAGGGCAAAUACCAGCG |  |  | 116 nM | 76.4 nM | 
14 | AUCACAUGAGGAUCACCCAUGUUAGGUAGAUGCAGUAAAGUCUAGGAUAUAAGCUUGUGAAGUAGUUAGAAGGAGACACAUGAG | 22.9 nM | 18.3 nM |  |  | 
15 | AUCAGUCUAGAAGGAUAUCAGCCCGAAGCCGAGUGAGAAGGUCUAGACAUGAGGAUCACCCAUGUCACAGCAACUAUCAAGAAC | 9.74 nM | 19.1 nM |  |  | 
16 | AUGAGUGGCCUGACAUGAGGAUCACCCAUGUCAAAUAAUGCAAGAAGGGACCUUUAUUCAAGGUGUCAGGAUAUUGAUUAAACC |  |  | 15.8 nM | 12.9 nM | 
17 | AUGAUCAUAGUAAGGAUAUCCGGACCAAUAGCAAAGGAGAAGGUACAUGAGGAUCACCCAUGUUUAUUAAUACU | 9.11 nM | 9.98 nM |  |  | 
18 | AUGCUUAAAAUGCUCAAACAUGAGGAUCACCCAUGUGAGGUCAAGGAUAUUAUUUAACUUGUUUAUAAGAAGGUGACCGAAUGA |  |  | 61.1 nM | 18.7 nM | 
19 | AUGUUCGAACAUGAGGAUCACCCAUGUGAACCUCAUAAACGUAGAAGGCGACCGAGUUUAUGGGUCGAGGAUAUACCUCGAGAA | 334 nM | 554 nM |  |  | 
20 | AUUAGCAUCCAAGGAUAUCAGUUGGCCCGCAGGUGAGAAGGUGGAUUCUGGGCGCCGCGUGGGACACAUGAGGAUCACCCAUGU | 30.3 nM | 26 nM |  |  | 
21 | AUUCAUCUCUAGAAGGGACUGCACAAAACACAGAAUUCUUACAUGAGGAUCACCCAUGUUGUGGGUCAGGAUAUAGGCAGGCCA |  |  | 25.3 nM | 20.1 nM | 
22 | AUUCCAAUAGGAUAUACAUGAGGAUCACCCAUGUGAUGAGCCCGUAAGACAGACGUCAGUAGAAGGAUUAGGAA | 24.5 nM | 31.7 nM |  |  | 
23 | AUUGAGACCUAGAAGGCGAAAACAUGAGGAUCACCCAUGUAGAUAACACCUACAUGAGCGAAAUACGAGGAUAUAGGAAAACUC | 356 nM | 351 nM |  |  | 
24 | CAAAUAUAGUCAGGAUAUGUUCGAAAGGGUGCACAUGAGGAUCACCCAUGUCAUAAGACACUAGCACAGAAGGGACCCGAGAGA | 149 nM | 141 nM |  |  | 
25 | CAACAUGAGGAUCACCCAUGUGGAGGUCCCGUUACCGGCGGAUAGGAUAUGGAACGCAGCGAAAACCAGAAGGAUCUAUAGGAC |  | 112 nM |  |  | 
26 | CAAGCAUGAGAGAAGGUCCCAUCUAAACAUGAGGAUCACCCAUGUGAUACGGUGCUAUUGUGAAGGAAGGAUAUCUCAGUUAAU |  |  | 61.7 nM | 16.8 nM | 
27 | CACAACGGUAGUUAGGAUAUCCAUAUGCGUACAUGAGGAUCACCCAUGUAAUUACAGAAAUGAUAGGAGAAGGAACGCAUCCGAAA |  |  | 33.3 nM | 21 nM | 
